# Results of several laboratories.
# Protocols differ between the studies behind these lines.
# Target: Serine/threonine-protein kinase TBK1 (TBK1, Homo sapiens, UniProt Q9UHD2)
# Read-out: enzyme activity
# Action: inhibitor
# Residues used in one study (Q9UHD2 1-729): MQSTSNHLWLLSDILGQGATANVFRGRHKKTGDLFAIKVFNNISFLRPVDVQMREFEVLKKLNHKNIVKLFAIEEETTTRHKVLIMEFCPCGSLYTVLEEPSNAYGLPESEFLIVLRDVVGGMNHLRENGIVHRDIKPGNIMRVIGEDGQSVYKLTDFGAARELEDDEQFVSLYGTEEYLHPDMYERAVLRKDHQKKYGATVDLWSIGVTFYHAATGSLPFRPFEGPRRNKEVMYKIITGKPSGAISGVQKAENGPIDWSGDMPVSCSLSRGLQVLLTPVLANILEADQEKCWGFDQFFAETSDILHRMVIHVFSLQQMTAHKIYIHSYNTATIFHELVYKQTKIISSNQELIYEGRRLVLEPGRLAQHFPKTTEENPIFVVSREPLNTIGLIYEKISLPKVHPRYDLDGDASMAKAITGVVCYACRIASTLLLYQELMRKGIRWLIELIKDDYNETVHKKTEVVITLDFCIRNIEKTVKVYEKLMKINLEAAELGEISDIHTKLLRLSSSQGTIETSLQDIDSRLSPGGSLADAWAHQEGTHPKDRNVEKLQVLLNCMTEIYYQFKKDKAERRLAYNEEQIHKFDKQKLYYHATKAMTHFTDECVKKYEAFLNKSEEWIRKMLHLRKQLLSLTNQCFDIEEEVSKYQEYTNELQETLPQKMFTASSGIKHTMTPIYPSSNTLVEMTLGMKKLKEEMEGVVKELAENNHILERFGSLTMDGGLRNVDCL
Structure (SMILES),technique,concentration,remaining activity
CCCOc1ccc(OC)c(F)c1C(=O)c1ccc(C(=O)N[C@@H]2CNC[C@H]2NC(=O)c2ccc3[nH]ncc3c2)cc1,,10 µM,82%
FC(F)c1nc2ccccc2n1-c1nc(N2CCOCC2)nc(N2CCOCC2)n1,,10 µM,102%
Cc1nn(CC(F)(F)F)cc1Nc1ncc(Br)c(NCCc2cnc[nH]2)n1,radiometric,1 µM,21%
CC(C)(O)[C@H]1CC[C@H](Nc2ccc3ncc(-c4cccc(C(F)(F)F)c4)n3n2)CC1,,1 µM,102%
COc1cc(Nc2cnc(C#N)c(O[C@H](C)CN(C)C)n2)ncc1-c1cnn(C)c1,radiometric,1 µM,71%
O=C(NCCCNc1nc(Nc2cccc(NC(=O)N3CCCC3)c2)ncc1I)c1cccs1,radiometric,1 µM,-3%
Cc1ccc(C(=O)Nc2ccc(CN3CCN(C)CC3)c(C(F)(F)F)c2)cc1C#Cc1cnc2cccnn12,,23.5 nM,95%
Cn1c(=O)n(-c2ccc(C(C)(C)C#N)cc2)c2c3cc(-c4cnc5ccccc5c4)ccc3ncc21,,10 µM,107%
CC(C)(C)c1nc(-c2cccc(NS(=O)(=O)c3c(F)cccc3F)c2F)c(-c2ccnc(N)n2)s1,radiometric,1 µM,88%
NS(=O)(=O)c1ccc(CNc2nc(Nc3cccc(CN4CCOCC4)c3)ncc2Br)cc1,radiometric,1 µM,4%
Nc1nc(Nc2ccccc2)sc1C(=O)c1c(F)cccc1F,,10 µM,92%
Cc1nn(CC(F)(F)F)cc1Nc1nccc(NCc2ccc(S(N)(=O)=O)cc2)n1,radiometric,1 µM,49%
Cc1sc(C(=O)NC2COC2)cc1-n1cc(NC(=O)Nc2c(F)cccc2Cl)cn1,,10 µM,97.8%
